Test results reported in ChEMBL document CHEMBL1123499, “Synthesis, saludiuretic, and antihypertensive activity of 6,7-disubstituted 1(2H)- and 3,4-dihydro-1(2H)-phthalazinones” (1986).

How the values were obtained:
[1] = species on record: Rattus norvegicus; experiment: Saluretic activity in rats after 0-5 hours, as ratio of Na+/K+ ion concentration in urine; assay type: functional
Method in brief: (§1)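 Male Sabra rats (170-200 g), fasted 18 h, dosed orally 50 mg/kg in saline at 25 mL/kg, eight per compound, two per metabolic cage, no food or water. Urine collected 5 and 24 h after dosing and centrifuged. Chloride titrated with Hg(NO3)2/diphenylcarbazone after HNO3 acidification; Na+ and K+ by atomic absorption.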

[2] = species on record: Rattus norvegicus; experiment: Saluretic activity in rats after 0-5 hours, as potassium ion concentration in urine; assay type: functional; method in brief: as §1
[3] = species on record: Rattus norvegicus; experiment: Saluretic activity in rats after 5-24 hours, as ratio of Na+/K+ ion concentration in urine; assay type: functional; method in brief: as §1
[4] = species on record: Rattus norvegicus; experiment: Saluretic activity in rats after 5-24 hours, as potassium ion concentration in urine; assay type: functional; method in brief: as §1
[5] = species on record: Rattus norvegicus; experiment: Saluretic activity in rats after 0-24 hours, as sodium ion concentration in urine; assay type: functional; method in brief: as §1
[6] = species on record: Rattus norvegicus; experiment: Compound was tested for antihypertensive activity in rat after 24 hr postdose; assay type: functional
Method in brief: (§2)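 DOCA/saline hypertensive Sprague-Dawley rats (250-350 g), six per group, given 10 mg/kg doca s.c. daily with saline until systolic BP reached 170 mmHg (usually 3-4 weeks). Oral 25 mg/kg in 5 mL/kg 1% methylcellulose. Systolic BP by tail-cuff before and 1, 4, 24 h after; drop reported as mean ± SD.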

[7] = species on record: Rattus norvegicus; experiment: Diuretic activity in rats at time intervals of 0-24 hours; assay type: functional, Urine
Method in brief: (§3)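 Male Sabra rats (170-200 g), starved 18 h, given 50 mg/kg by stomach tube in saline (25 mL/kg load), eight per compound, saline and furosemide controls run alongside. Held two per metabolic cage at 22 °C without food or water. Urine volume measured at 5 and 24 h collections.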

[8] = species on record: Rattus norvegicus; experiment: Saluretic activity in rats after 0-24 hours, as chloride ion concentration in urine; assay type: functional; method in brief: as §1
[9] = species on record: Rattus norvegicus; experiment: Diuretic activity in rats at time intervals of 5-24 hours; assay type: functional, Urine; method in brief: as §3
[10] = species on record: Rattus norvegicus; experiment: Compound was tested for antihypertensive activity in rat after 1 hr postdose; assay type: functional; method in brief: as §2
[11] = species on record: Rattus norvegicus; experiment: Diuretic activity in rats at time intervals of 0-5 hours; assay type: functional, Urine; method in brief: as §3
[12] = species on record: Rattus norvegicus; experiment: Saluretic activity in rats after 0-5 hours, as chloride ion concentration in urine; assay type: functional; method in brief: as §1
[13] = species on record: Rattus norvegicus; experiment: Compound was tested for antihypertensive activity in rat after 4 hr postdose; assay type: functional; method in brief: as §2
[14] = species on record: Rattus norvegicus; experiment: Saluretic activity in rats after 0-24 hours, as potassium ion concentration in urine; assay type: functional; method in brief: as §1
[15] = species on record: Rattus norvegicus; experiment: Saluretic activity in rats after 0-24 hours, as ratio of Na+/K+ ion concentration in urine; assay type: functional; method in brief: as §1
[16] = species on record: Rattus norvegicus; experiment: Saluretic activity in rats after 0-5 hours, as sodium ion concentration in urine; assay type: functional; method in brief: as §1
[17] = species on record: Rattus norvegicus; experiment: Saluretic activity in rats after 5-24 hours, as sodium ion concentration in urine; assay type: functional; method in brief: as §1
[18] = species on record: Rattus norvegicus; experiment: Saluretic activity in rats after 5-24 hours, as chloride ion concentration in urine; assay type: functional; method in brief: as §1

Work on NS(=O)(=O)c1cc2c(cc1Cl)C(=O)NNC2 yielded a Ratio [1] of 2.04, a Saluretic activity [2] of 1.58 m equiv kg-1 and a Ratio [3] of 1.48. The Saluretic activity [4] was 3.94 m equiv kg-1, the Saluretic activity [5] was 9.07 m equiv kg-1 and the “Decrease in blood pressure” value [6] was 47.7 mmHg. The Diuretic activity [7] was 6.6 mL, the Saluretic activity [8] was 9.77 m equiv kg-1 and the Diuretic activity [9] was 3.7 mL. The “Decrease in blood pressure” value [10] was 34.7 mmHg, the Diuretic activity [11] was 2.9 mL and the Saluretic activity [12] was 3.49 m equiv kg-1. The “Decrease in blood pressure” value [13] was 51 mmHg, the Saluretic activity [14] was 5.52 m equiv kg-1 and the Ratio [15] was 1.64. It also gave a Saluretic activity [16] of 3.23 m equiv kg-1, a Saluretic activity [17] of 5.84 m equiv kg-1 and a Saluretic activity [18] of 6.28 m equiv kg-1.

NNc1nncc2ccccc12 [HYDRALAZINE] was tested, and the “Decrease in blood pressure” value [6] was 35.3 mmHg, the “Decrease in blood pressure” value [10] was 72.4 mmHg and the “Decrease in blood pressure” value [13] was 75.1 mmHg.

Compound NS(=O)(=O)c1cc2c(cc1Cl)CNN(c1cccc(C(F)(F)F)c1)C2=O has a Ratio [1] of 3.1, a Saluretic activity [2] of 1.99 m equiv kg-1 and a Ratio [3] of 1.43. It also gave a Saluretic activity [4] of 3.42 m equiv kg-1, a Saluretic activity [5] of 11.07 m equiv kg-1 and a Diuretic activity [7] of 11.6 mL. For the same compound, the Saluretic activity [8] was 12.6 m equiv kg-1, the Diuretic activity [9] was 6.7 mL and the Diuretic activity [11] was 4.9 mL. It also gave a Saluretic activity [12] of 7.91 m equiv kg-1, a Saluretic activity [14] of 5.41 m equiv kg-1 and a Ratio [15] of 2.05. For the same compound, the Saluretic activity [16] was 6.17 m equiv kg-1, the Saluretic activity [17] was 4.9 m equiv kg-1 and the Saluretic activity [18] was 4.69 m equiv kg-1.

Work on NS(=O)(=O)c1cc2c(=O)n(-c3cccc(C(F)(F)F)c3)ncc2cc1Cl yielded a Ratio [1] of 1.72, a Saluretic activity [2] of 1.27 m equiv kg-1 and a Ratio [3] of 1.33. For the same compound, the Saluretic activity [4] was 3.04 m equiv kg-1, the Saluretic activity [5] was 6.25 m equiv kg-1 and the Diuretic activity [7] was 6.6 mL. The Diuretic activity [9] was 4.4 mL, the Diuretic activity [11] was 2.2 mL and the Saluretic activity [14] was 4.31 m equiv kg-1. For the same compound, the Ratio [15] was 1.45 and the Saluretic activity [16] was 2.18 m equiv kg-1.

NS(=O)(=O)c1cc2c(cc1Cl)C(=O)N(Cc1ccccc1)NC2 was tested, and the Ratio [1] was 2.1, the Saluretic activity [2] was 1.92 m equiv kg-1 and the Ratio [3] was 1.67. For the same compound, the Saluretic activity [4] was 3.29 m equiv kg-1, the Saluretic activity [5] was 9.51 m equiv kg-1 and the Diuretic activity [7] was 7.6 mL. For the same compound, the Saluretic activity [8] was 10.53 m equiv kg-1, the Diuretic activity [9] was 3.6 mL and the Diuretic activity [11] was 4 mL. For the same compound, the Saluretic activity [12] was 5.14 m equiv kg-1, the Saluretic activity [14] was 5.21 m equiv kg-1 and the Ratio [15] was 1.83. It also gave a Saluretic activity [16] of 4.01 m equiv kg-1, a Saluretic activity [17] of 5.5 m equiv kg-1 and a Saluretic activity [18] of 5.39 m equiv kg-1.

NS(=O)(=O)c1cc2c(=O)n(Cc3ccco3)ncc2cc1Cl was tested, and the Ratio [1] was 2.83, the Saluretic activity [2] was 1.58 m equiv kg-1 and the Ratio [3] was 1.11. The Saluretic activity [4] was 2.16 m equiv kg-1, the Saluretic activity [5] was 6.08 m equiv kg-1 and the Diuretic activity [7] was 2.8 mL. It also gave a Saluretic activity [8] of 5.26 m equiv kg-1, a Diuretic activity [9] of 1 mL and a Diuretic activity [11] of 1.8 mL. For the same compound, the Saluretic activity [12] was 3.8 m equiv kg-1, the Saluretic activity [14] was 3.74 m equiv kg-1 and the Ratio [15] was 1.63. It also gave a Saluretic activity [16] of 3.68 m equiv kg-1, a Saluretic activity [17] of 2.4 m equiv kg-1 and a Saluretic activity [18] of 1.46 m equiv kg-1.

NS(=O)(=O)c1cc2c(cc1Cl)NCNS2(=O)=O [HYDROCHLOROTHIAZIDE] was tested, and the “Decrease in blood pressure” value [6] was 18 mmHg, the “Decrease in blood pressure” value [10] was 28.6 mmHg and the “Decrease in blood pressure” value [13] was 36.7 mmHg.
